Reference: ChEMBL document CHEMBL4342410, “Design and Discovery of N-(3-(2-(2-Hydroxyethoxy)-6-morpholinopyridin-4-yl)-4-methylphenyl)-2-(trifluoromethyl)isonicotinamide, a Selective, Efficacious, and Well-Tolerated RAF Inhibitor Targeting RAS Mutant Cancers: The Path to the Clinic” (J Med Chem, 2020)
pEC50, pIC50: −log10 of the molar value. In brackets after ≈: the same amount, converted by molar mass. Activity calls are given as the source filed them. The rule behind the calls is not given here.

Assays:
[1] = Apparent permeability across apical to basolateral side in human Caco2 cells at pH 7.4 by LC/MS/MS analysis; type: ADME, cell-based; details: Caco-2, pH 7.4
[2] = target: RAF proto-oncogene serine/threonine-protein kinase (Homo sapiens, UniProt P04049, Y340E/Y341E); assay: Inhibition of CRAF Y340E/Y341E mutant (unknown origin) using human MEK1 K97R mutant as substrate pretreated for 30 mins followed by substrate addition measured after 40 mins by alphascreen assay
Calu-6 = assay: Antiproliferative activity against human Calu6 cells harboring KRAS Q61K mutant assessed as reduction in cell viability after 72 hrs by CellTiter-Glo assay; type: functional, cell-based; details: Calu-6, 72 h
[3] = Apparent permeability across basolateral to apical side in human Caco2 cells at pH 7.4 by LC/MS/MS analysis; type: ADME, cell-based; details: Caco-2, pH 7.4
[4] = Solubility of compound in pH 6.8 Cl-free PBS buffer by shake-flask assay; type: physicochemical
Summary of the method: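 Shake-flask solubility measured in chloride-free PBS at pH 6.8.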

[5] = Intrinsic clearance in human liver microsomes; type: ADME, Microsome; details: read-out: CLH
Cytochrome P450 3A4 = Cytochrome P450 3A4 (Homo sapiens, UniProt P08684); assay: Time dependent inhibition of CYP3A4 in human liver microsomes assessed as inactivation rate constant at 10 uM using midazolam as substrate incubated prior to substrate addition and measured after 6 mins in presence of NADPH; type: ADME; details: 0.1 h
Summary of the method: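 Human liver microsomes (0.5 mg/mL) preincubated with test compound at 10 µM and 1 mM NADPH in phosphate buffer at 37 °C for 0, 5, 15 and 30 min. Mixture then diluted 20-fold and incubated with midazolam (20 µM) at 37 °C for 6 min to measure residual CYP3A4 activity. kobs taken as the initial rate of decline of activity versus preincubation time.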

[6] = target: T1, RAF proto-oncogene serine/threonine-protein kinase (Homo sapiens, UniProt P04049); assay: Inhibition of CRAF in human Calu6 cells assessed as reduction MEK phosphorylation measured after 1 hr by sandwich ELISA; type: cell-based
[7] = Drug level in rat hepatocytes treated with RAF709 at 10 uM measured after 3 hrs by LC-MS/MS analysis; type: ADME, cell-based, Hepatocyte
[8] = Drug level in dog hepatocytes treated with RAF709 at 10 uM measured after 3 hrs by LC-MS/MS analysis; type: ADME, cell-based, Canis lupus familiaris, Hepatocyte
[9] = Drug level in human hepatocytes treated with RAF709 at 10 uM measured after 3 hrs by LC-MS/MS analysis; type: ADME, cell-based, Hepatocyte
[10] = Drug metabolism in human hepatocytes assessed as amide hydrolysis at 10 uM measured after 3 hrs by LC-MS/MS analysis; type: ADME, cell-based, Hepatocyte
[11] = Stability in dog hepatocytes assessed as parent compound remaining at 10 uM measured after 3 hrs by LC-MS/MS analysis; type: ADME, cell-based, Canis lupus familiaris, Hepatocyte; details: read-out: Stability
[12] = Stability in rat hepatocytes assessed as parent compound remaining at 10 uM measured after 3 hrs by LC-MS/MS analysis; type: ADME, cell-based, Hepatocyte
[13] = Stability in human hepatocytes assessed as parent compound remaining at 10 uM measured after 3 hrs by LC-MS/MS analysis; type: ADME, cell-based, Hepatocyte; details: read-out: Stability
[14] = Drug metabolism in rat hepatocytes assessed as amide hydrolysis at 10 uM measured after 3 hrs by LC-MS/MS analysis; type: ADME, cell-based, Hepatocyte
[15] = target: T1, RAF proto-oncogene serine/threonine-protein kinase; assay: Activation of CRAF in human Calu6 cells assessed as induction of MEK phosphorylation at 3 uM measured after 1 hr by sandwich ELISA; type: cell-based
[16] = target: T1, RAF proto-oncogene serine/threonine-protein kinase; assay: Inhibition of CRAF in human Calu6 cells assessed as reduction MEK phosphorylation up to 24 uM measured after 1 hr by sandwich ELISA; type: cell-based
[17] = Stimulation of BRAF-CRAF dimerization in human HCT116 cells measured after 2 hrs by NanoBit luciferase complementation assay; type: cell-based

T1 sequence (P04049 whole entry): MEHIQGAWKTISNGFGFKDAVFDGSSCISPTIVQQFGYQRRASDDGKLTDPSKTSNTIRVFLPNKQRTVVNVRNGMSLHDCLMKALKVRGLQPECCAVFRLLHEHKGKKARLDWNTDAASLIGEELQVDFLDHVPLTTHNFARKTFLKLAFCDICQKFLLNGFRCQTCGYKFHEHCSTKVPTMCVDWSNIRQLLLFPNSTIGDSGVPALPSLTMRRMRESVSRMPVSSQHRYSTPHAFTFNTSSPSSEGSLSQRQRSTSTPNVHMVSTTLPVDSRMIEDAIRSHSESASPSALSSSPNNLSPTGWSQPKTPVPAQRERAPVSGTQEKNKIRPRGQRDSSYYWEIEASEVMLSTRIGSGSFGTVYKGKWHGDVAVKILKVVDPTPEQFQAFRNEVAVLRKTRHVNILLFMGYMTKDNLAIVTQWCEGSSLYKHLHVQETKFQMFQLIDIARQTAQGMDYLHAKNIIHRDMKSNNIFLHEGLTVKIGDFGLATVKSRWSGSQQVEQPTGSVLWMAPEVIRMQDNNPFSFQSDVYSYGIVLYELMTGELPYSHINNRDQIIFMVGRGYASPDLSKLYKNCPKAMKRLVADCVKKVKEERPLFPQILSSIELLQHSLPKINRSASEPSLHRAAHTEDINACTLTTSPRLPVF
Chain of RAF proto-oncogene serine/threonine-protein kinase (Homo sapiens, UniProt P04049, Y340E/Y341E) (P04049 whole entry Y340E/Y341E): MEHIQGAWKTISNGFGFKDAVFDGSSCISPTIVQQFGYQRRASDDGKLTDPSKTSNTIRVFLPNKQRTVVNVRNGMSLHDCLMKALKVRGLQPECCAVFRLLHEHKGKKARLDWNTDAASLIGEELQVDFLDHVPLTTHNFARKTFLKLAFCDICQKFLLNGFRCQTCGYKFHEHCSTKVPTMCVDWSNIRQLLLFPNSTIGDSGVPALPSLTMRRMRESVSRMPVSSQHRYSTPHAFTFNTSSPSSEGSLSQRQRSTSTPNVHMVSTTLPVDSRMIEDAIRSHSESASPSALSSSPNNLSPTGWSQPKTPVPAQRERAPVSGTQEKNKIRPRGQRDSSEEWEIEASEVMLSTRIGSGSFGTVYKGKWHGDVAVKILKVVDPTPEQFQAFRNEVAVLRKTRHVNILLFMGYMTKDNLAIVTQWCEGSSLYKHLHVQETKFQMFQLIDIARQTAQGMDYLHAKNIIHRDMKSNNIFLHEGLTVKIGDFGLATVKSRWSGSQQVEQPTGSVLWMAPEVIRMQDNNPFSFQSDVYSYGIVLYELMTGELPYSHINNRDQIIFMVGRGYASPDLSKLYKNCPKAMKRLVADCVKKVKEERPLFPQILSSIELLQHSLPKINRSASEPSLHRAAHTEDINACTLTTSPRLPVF
Chain of Cytochrome P450 3A4 (P08684 whole entry): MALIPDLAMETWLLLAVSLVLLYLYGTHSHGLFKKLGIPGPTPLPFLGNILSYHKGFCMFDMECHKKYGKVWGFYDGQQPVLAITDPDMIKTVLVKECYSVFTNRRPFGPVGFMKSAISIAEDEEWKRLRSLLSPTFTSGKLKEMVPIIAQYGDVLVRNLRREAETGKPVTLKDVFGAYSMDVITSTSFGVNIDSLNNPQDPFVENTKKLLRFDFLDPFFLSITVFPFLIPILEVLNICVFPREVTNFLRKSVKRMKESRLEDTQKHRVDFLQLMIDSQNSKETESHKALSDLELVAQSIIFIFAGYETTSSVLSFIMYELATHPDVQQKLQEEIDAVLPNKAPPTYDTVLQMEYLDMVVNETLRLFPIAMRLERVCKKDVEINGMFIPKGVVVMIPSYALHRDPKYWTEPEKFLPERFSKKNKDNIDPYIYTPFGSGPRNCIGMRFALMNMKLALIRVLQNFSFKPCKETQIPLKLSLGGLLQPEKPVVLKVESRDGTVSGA

SMILES	Papp A→B [1] [×10⁻⁶ cm/s]	pEC50 (Calu-6)	Papp B→A [3] [×10⁻⁶ cm/s]	solubility thermodynamic [4] [µM]	microsomal CLint [5] [µL/min/mg]	pEC50 [6]	Drug uptake [7]	Drug uptake [8]	Drug uptake [9]	further results
Cc1ccc(NC(=O)c2ccnc(C(F)(F)F)c2)cc1-c1cc(NCCO)nc(N2CCOCC2)c1	5	6.29	53	36.3 (≈ 18.2 µg/mL)	20.5	8.10	–	–	–	pIC50 [2]: 9.22; K (Cytochrome P450 3A4): 0.035 min⁻¹
Cc1ncc(N)cc1-c1cnc(OC2CCOCC2)c(N2CCOCC2)c1	–	–	–	–	–	–	Active	Active	Active	–
Cc1ncc(NC(=O)c2cccc(C(F)(F)F)c2)cc1-c1cnc(OC2CCOCC2)c(N(CCO)CCO)c1	–	–	–	–	–	–	Active	Active	Active	–
Cc1ccc(NC(=O)c2cccc(C(F)(F)F)c2)cc1-c1cc(N2CCOCC2)nc(NCCO)n1	8	6.80	30	2.1 (≈ 1.05 µg/mL)	48	7.21	–	–	–	pIC50 [2]: 9.70
Cc1ncc(NC(=O)c2ccnc(C(C)(F)F)c2)cc1-c1cc(NCCO)nc(N2CCOCC2)c1	3	5.21	34	730 (≈ 364 µg/mL)	10.4	7.57	–	–	–	pIC50 [2]: 9.15; K (Cytochrome P450 3A4): 0.035 min⁻¹
Cc1ncc(NC(=O)c2cccc(C(F)(F)F)c2)cc1-c1cnc(OC2CCOCC2)c(N2CCOCC2)c1	–	–	–	–	94	–	–	–	–	Drug metabolism [10]: < 1%; remaining at 3 h, 10 µM [11]: 74%; Stability [12]: 36%; remaining at 3 h, 10 µM [13]: 44%; Drug metabolism [14]: 20%
Cc1ncc(NC(N)=O)cc1-c1cnc(OC2CCOCC2)c(N2CCOCC2)c1	–	–	–	–	–	–	Active	Active	Active	–
CO[C@H]1COCC[C@@H]1Oc1ncc(-c2cc(NC(=O)c3cccc(C(F)(F)F)c3)cnc2C)cc1N1CCOCC1	–	5.75	–	43 (≈ 24.6 µg/mL)	302	7.68	–	–	–	pIC50 [2]: 8.77
Cc1ncc(NC(=O)c2cccc(C(F)(F)F)c2)cc1-c1cnc(OC(CCO)CCO)c(N2CCOCC2)c1	–	–	–	–	–	–	Active	Active	Active	–
Cc1ccc(NC(=O)c2cccc(C(F)(F)F)c2)cc1-c1cc(N2CCOCC2)ncn1	–	5.28	41	13 (≈ 5.75 µg/mL)	43.3	–	–	–	–	–
CC(C)(C)c1nc(-c2cccc(NS(=O)(=O)c3c(F)cccc3F)c2F)c(-c2ccnc(N)n2)s1 [DABRAFENIB]	–	–	–	–	–	–	–	–	–	Activity [15]: Active; inhibition [16]: inactive; EC50 [17]: Not Active
Cc1ccc(NC(=O)c2ccnc(C(C)(C)C#N)c2)cc1-c1cc(N2CCOCC2)c(=O)n(C)n1	6.3	5.87	49	33.9 (≈ 16 µg/mL)	15.5	7.28	–	–	–	–
Cc1ncc(NC(=O)c2cccc(C(F)(F)F)c2)cc1-c1c[nH]c(=O)c(N2CCOCC2)c1	0.3	5.41	43	55 (≈ 25.2 µg/mL)	9.4	–	Active	Active	Active	–
[2H]C1(Oc2ncc(-c3cc(NC(=O)c4cccc(C(F)(F)F)c4)cnc3C)cc2N2CCOCC2)CCOCC1	–	6.40	–	104 (≈ 56.5 µg/mL)	88	–	–	–	–	–
Cc1ncc(NC(=O)c2cccc(C(F)(F)F)c2)cc1-c1cnc(O[C@H]2CCOC[C@H]2F)c(N2CCOCC2)c1	16	6.47	20	25 (≈ 14 µg/mL)	65.5	–	–	–	–	–
Cc1ncc(NC(=O)c2cccc(C(F)(F)F)c2)cc1-c1cc(N2CCOCC2)c(OC2CCOCC2)nn1	4.4	6.06	51	59.6 (≈ 32.4 µg/mL)	7.7	8.10	–	–	–	–
